Marks after values point to notes of the source that are not given here.
Key:
[1] = tested on: laccase and melanin formation in C. neoformans; settings: cited from earlier work
[2] = tested on: C. neoformans var. grubii; test: microtiter plate assay of melanization in liquid medium; type: cell-based, Cryptococcus neoformans var. grubii; settings: for Melanization of treated cells, observed visually: 10 days, 30 °C
[3] = tested on: melanized C. neoformans var. grubii; test: halo assay; type: cell-based, Cryptococcus neoformans var. grubii (MAT α, H99 serotype A); settings: for Halo diameter: var. grubii
Procedure, shortened: (§1)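 Paper disks (6.5 mm) were loaded from DMSO stock solutions and air-dried 3 h at RT, then placed on lawns of target cells. The medium was defined minimal agar with 1 mM L-dopa, dopamine or epinephrine to give melanized cells. Doses were 20 μg/disk test compound, or 10 μg test compound with or without 2 μg amphotericin B per disk. Plates ran 6–8 days at 30 °C, and halo diameter (mm) and clarity were recorded.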

[4] = tested on: melanized C. neoformans var. gattii; test: halo assay; type: cell-based, Cryptococcus neoformans var. gattii (MAT α, serotype B)
Procedure, shortened: as §1

[5] = 20 μg/disk, 1 mM L-dopa, 30 °C, 6 to 8 days
[6] = 10 μg per disk, 1 mM L-dopa, 6 days
[7] = 20 μg per disk, 1 mM L-dopa in minimal medium, 6 to 8 days
[8] = 20 μg per disk, 1 mM dopamine in minimal medium, 6 to 8 days
[9] = 20 μg per disk, 1 mM epinephrine in minimal medium, 6 to 8 days

Structure (SMILES): O=C(O)CNCP(=O)(O)O [glyphosate]
- Inhibition of melanization of C. neoformans [1]: reported to inhibit melanization
- Inhibitory activity on growth or melanization ([2]; 200 μg/mL, under the authors' conditions): no significant inhibitory activity
- Melanization of treated cells, observed visually ([2]; 200 μg/mL, 1 mM catecholamine): growth of melanized cells was observed

Structure (SMILES): Clc1ccc(COC(Cn2ccnc2)c2ccc(Cl)cc2Cl)c(Cl)c1 (stereo not drawn) [MCZ, miconazole]
- Melanization of treated cells, observed visually ([2]; 0.5 μg/mL, 1 mM catecholamine): growth of melanized cells was observed

Structure (SMILES): CC[C@H]1CCCC[C@@]2(C[C@@H]3CC[C@@H]4[C@H](C(=O)OCCCCCCCCCCCCCCCC(=O)N(CCCN)CCCCN)[C@]5(CCC[C@@H](C)O5)NC(=[N+]34)N2)O1.[Cl-] [compound 1, ptilomycalin A]
- Melanization of treated cells, observed visually ([2]; 0.8 μg/mL, 1 mM catecholamine (epinephrine, dopamine or L-dopa)): only non-melanized cells grew
- Melanization of treated cells ([2]; 0.8 μg/mL, after 21 days): remained non-melanized
- Appearance of the halo surrounding the disk ([3]; 10 μg per disk, alone, 1 mM L-dopa): presence of non-melanized cells on the halo surrounding the disk
- Appearance of the halo surrounding the disk [3, 5]: a halo of non-melanized cells were observed
- Interaction with AMB in halo assay ([3]; 1 10 μg combined with AMB 2 μg per disk, 1 mM L-dopa): synergizes the fungicidal activity of AMB
- Halo diameter [3, 6]: 13.5 ^b mm
- Halo diameter [3, 7]: 17 ^c mm
- Halo diameter [3, 8]: 15 ^c mm
- Halo diameter [3, 9]: 12 ^c mm
- Halo diameter [4, 6]: 9.50 ^b mm
- Halo diameter [4, 7]: 17 ^c mm
- Halo diameter [4, 8]: 18 ^c mm
- Halo diameter [4, 9]: 12 ^c mm

Structure (SMILES): C[C@@H]1[C@H](O)[C@@H](C)/C=C/C=C/C=C/C=C/C=C/C=C/C=C/[C@H](O[C@@H]2O[C@H](C)[C@@H](O)[C@H](N)[C@@H]2O)C[C@@H]2O[C@](O)(C[C@@H](O)C[C@@H](O)[C@H](O)CC[C@@H](O)C[C@@H](O)CC(=O)O[C@H]1C)C[C@H](O)[C@H]2C(=O)O [AMB, amphotericin B, reference compound]
- Melanization of treated cells, observed visually ([2]; 0.0625 μg/mL, 1 mM catecholamine): growth of melanized cells was observed
- Appearance of the halo surrounding the disk ([3]; 2 μg per disk, alone, 1 mM L-dopa): clear zone of inhibition
- Appearance of the halo surrounding the disk [3, 5]: very clear zone of inhibition

Structure (SMILES): C[C@@H](c1ncncc1F)[C@](O)(Cn1cncn1)c1ccc(F)cc1F [voriconazole]
- Inhibition of laccase and consequent melanin formation in C. neoformans [1]: inhibition of laccase and consequent melanin formation

Source: paper PMC3523195 (Bioorganic & medicinal chemistry, 2011)
